Hits are enriched below; roughly 5.7% of the tested compounds scored in any of these assays.
CSC inhib = cancer stem cell inhibition | inhibition, % at 7.5 µM | AID 2717 | cancer stem cell-like cells viability, luminescence | actives 1.1% (n = 300,000); in the data active = inhibition above about 75%; inconclusive = no clear call, values can overlap the other calls; tested in HMLE shEcad cells
SKKanGAS inh = blocks kanamycin growth of S. pyogenes SKKanGAS strain; AID 1662; BacTiter-Glo, 6 h; actives 1.3% (n = 300,000); inhibition, % at 7.5 µM;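 active = mean replicate score, as percent of positive control median, at least 50; inconclusive = mean below 50 but one replicate at or above 50; inactive = mean and every replicate below 50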;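 also: strain carries kanamycin resistance gene driven by streptokinase promoter and grows in 40 µg/ml kanamycin; loss of luminescence reflects streptokinase promoter inhibition or plain growth inhibition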
Mdm2-MdmX inh = human Mdm2/MdmX binding inhibition | O15151+Q00987 | SaOS-2 split-luciferase Mdm2/MdmX complementation, luminescence | inhibition, % at 8 µM | actives 3% (n = 330,000) | AID 485346;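 active = inhibition of at least 50% at 8 µM in the primary screen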
Target sequence (O15151 whole entry, looked up): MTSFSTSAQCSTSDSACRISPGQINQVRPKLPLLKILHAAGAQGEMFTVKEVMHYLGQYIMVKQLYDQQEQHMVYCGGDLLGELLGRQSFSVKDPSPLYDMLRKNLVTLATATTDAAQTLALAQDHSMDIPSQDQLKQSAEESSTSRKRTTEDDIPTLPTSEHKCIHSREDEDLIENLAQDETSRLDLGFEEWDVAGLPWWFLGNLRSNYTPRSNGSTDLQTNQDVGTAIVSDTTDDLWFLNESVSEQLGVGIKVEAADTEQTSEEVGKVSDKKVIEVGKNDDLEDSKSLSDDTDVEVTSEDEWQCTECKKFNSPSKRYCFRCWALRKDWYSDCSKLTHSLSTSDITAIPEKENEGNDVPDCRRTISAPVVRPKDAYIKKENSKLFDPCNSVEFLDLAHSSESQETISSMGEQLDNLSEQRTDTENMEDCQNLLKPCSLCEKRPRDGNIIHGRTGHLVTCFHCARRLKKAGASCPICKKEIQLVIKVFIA
Target sequence (Q00987 whole entry, looked up): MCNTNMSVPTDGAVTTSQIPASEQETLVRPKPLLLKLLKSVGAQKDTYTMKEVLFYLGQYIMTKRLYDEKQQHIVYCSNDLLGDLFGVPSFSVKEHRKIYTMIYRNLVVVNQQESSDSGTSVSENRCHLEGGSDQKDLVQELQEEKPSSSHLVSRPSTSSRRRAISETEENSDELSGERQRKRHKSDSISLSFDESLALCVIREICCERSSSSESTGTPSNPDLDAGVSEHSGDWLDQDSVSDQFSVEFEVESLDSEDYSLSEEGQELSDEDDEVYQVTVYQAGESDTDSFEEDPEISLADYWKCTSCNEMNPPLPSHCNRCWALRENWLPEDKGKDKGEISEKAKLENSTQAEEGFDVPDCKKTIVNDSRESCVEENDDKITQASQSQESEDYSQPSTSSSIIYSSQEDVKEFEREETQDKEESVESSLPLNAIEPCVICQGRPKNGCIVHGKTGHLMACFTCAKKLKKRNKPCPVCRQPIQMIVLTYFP
Beta cell apopt = beta cell apoptosis inhibition; actives 0.8% (n = 300,000); INS-1E cytokine-induced death, ATP luminescence, 48 h; percent of positive-control rescue, neutral wells zero; protection from apoptosis, % (no concentration beside the values);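 active = Every replicate reaches about 75%, or at least half do and their mean reaches it too, limit read from the data; inconclusive = At least half of replicates reach the limit but their mean does not; inactive = Under half of replicates reach the limit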;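 also: higher means more ATP so stronger rescue from cytokine killing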
T cruzi inh = T. cruzi replication inhibition. T. cruzi beta-gal in NIH3T3, luminescence, 90 h. inhibition, % (test concentration not listed). actives 1.4% (n = 300,000);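 active = mean inhibition across valid replicates above about 55%, limit read from the data; inconclusive = mean below that limit but half or more replicates reach it; inactive = mean below it, under half of replicates reach it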;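 also: signal also drops with host cell toxicity which is not excluded here; higher percent means less beta-gal luminescence so fewer parasites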
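Read-out: Parasite load inhibition, % | Test system: Mouse NIH/3T3 fibroblasts infected with β-gal-expressing T. cruzi Tulahuen C4 | Amount: 5,000 cells/well | Medium: DMEM, 2% fetal bovine serum | Signal: GalScreen β-gal luminescence, detergent lysis, 60 min | Timing: 3 h attach, ≥90 h co-culture | Also added: Tulahuen C4 trypomastigotes, 5000/well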
Calb FLC = affects C. albicans growth with fluconazole; C. albicans CaCi-2 (fluconazole-resistant clinical isolate) + fluconazole, Alamar Blue growth, 48 h; growth inhibition, % (no concentration beside the values); actives 0.57% (n = 300,000); AID 1979;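 active = growth inhibition above about 58% in most replicates, limit read from the data, passing the limit was not always enough; inconclusive = exactly half the replicates above a set limit; inactive = most replicates below a set limit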;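 also: all wells also contain fluconazole at 8 µg/ml as a sub-toxic cotreatment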
Mdm2-MdmX conf = human Mdm2/MdmX binding inhibition, confirmed | shares compounds with Mdm2-MdmX inh | actives 55% (n = 10,000) | luminescent assay | inhibition, % at 8 µM; in the data active = inhibition above about 40%
Full FLuc ctr = counter-screen for Mdm2/MdmX inhibitors: full-length luciferase; actives 77% (n = 6,200); inhibition, % at 8 µM; shares compounds with Mdm2-MdmX inh; AID 504607; SaOS-2 full-length luciferase counterscreen, luminescence;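 active = mean inhibition at 8 µM reaching about 37%, which flags the compound as non-specific, limit read from the data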;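 also: p53-null SaOS-2 cells with luciferase driven by a doxycycline-inducible promoter; compound on cells about two nights before reading with doxycycline added after day one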
A number is an active result; i = inactive; ? = inconclusive; nt = no result given.

SMILES	CSC inhib	SKKanGAS inh	Mdm2-MdmX inh	Beta cell apopt	T cruzi inh	Calb FLC	Mdm2-MdmX conf	Full FLuc ctr
O=C(COC(=O)c1ccc(Br)cc1)NCc1ccccc1	i	i	i	i	i	i	nt	nt
Oc1cc(Nc2cccnc2)cc2cccnc12	nt	nt	66	i	nt	nt	i	nt
CC(C)c1c(C(=O)N/N=C/c2ccccc2OCc2c(F)cccc2Cl)nnn1-c1nonc1N	i	i	57	i	i	nt	52	55
CN(C)S(=O)(=O)c1ccc(Cl)c(NC(=O)CN2CCCCCC2)c1	i	i	i	i	i	i	nt	nt
COc1ccc2oc(C(=O)N3CCCc4ccccc43)c(C)c2c1	i	i	i	i	i	i	nt	nt
CCCCCCCCNC(C)C(O)c1ccc(SC(C)C)cc1 (stereo not drawn)	102	i	95	117	?	i	i	nt
COc1cc(C(=O)NC(=S)Nc2cccc(-c3cc4ccccc4oc3=O)c2)cc(OC)c1OC	i	i	53	i	i	i	i	nt
CCCOc1ccccc1N/C(=N/c1nc(C)cc(C)n1)NC(=O)COc1ccc(OC)cc1	i	i	56.5	i	i	i	i	nt
O=C(Cn1cnc([N+](=O)[O-])c1)Nc1cc(Oc2ccc(Cl)cc2Cl)cc([N+](=O)[O-])c1	i	i	56	i	57	i	i	nt
COc1ccc(OCc2cccc(C(=O)O)c2)cc1	i	i	85	i	i	i	81	50
O=c1cc(C(O)C[N+](=O)[O-])occ1OCc1ccccc1 (stereo not drawn)	i	i	i	nt	i	i	nt	nt
O=S1(=O)c2ccc(Br)cc2N2CCC[C@H]2CN1Cc1ccccc1	nt	nt	51.8	nt	nt	nt	51.1	37.1
Cc1cc(C)c2ccc(N)nc2c1O	i	99	83	i	i	107	75	41
COc1ccc(-n2c(-c3ccc(Br)cc3)c[n+]3c2CCc2ccccc2-3)cc1	i	i	51	104	60	i	54	61
COCCS(=O)(=O)N(Cc1ccccc1)[C@H](C(=O)OC)C(C)C	nt	nt	i	nt	nt	nt	nt	nt
CCOC(=O)c1c(NC(=O)COc2ccccc2OCC)sc2c1CC(C)(C)NC2(C)C	i	i	97	i	i	i	i	90
CCCCn1c(=N)n(CC(O)c2ccccc2)c2ccccc21 (stereo not drawn)	i	i	i	i	i	i	nt	nt
CC(C)(C)c1ccc(CS(=O)(=O)CC2(O)CCN(C(=O)c3cccc(C(F)(F)F)c3)CC2)cc1	i	i	61	nt	i	i	i	nt
COc1ccc(C(=O)NC(=S)NNC(=O)c2cccnc2)cc1	i	i	i	i	i	i	nt	nt
CCN1C(=O)c2cccc3c(S(=O)(=O)Nc4ccccc4)ccc1c23	i	i	81.2	i	i	i	73.0	70.3
O=C(CC(=O)NC1CCCCC1)N/N=C/c1ccccc1[N+](=O)[O-]	nt	i	i	i	i	i	nt	nt
COc1cc(/C=N/Nc2nc(Nc3ccc(C)cc3)nc(-n3nc(C)cc3C)n2)cc(OC)c1OC	i	74	59	i	58	i	73	62
O=C(NCC1CCCO1)C1CCN(S(=O)(=O)c2cc(Cl)ccc2Cl)CC1 (stereo not drawn)	nt	i	i	i	i	i	nt	nt
O=C(O)c1nn(CCOc2ccc(Br)cc2)c(=O)c2ccccc12	i	i	i	i	i	i	nt	nt
CC1CCC(C(C)C)C(OC(=O)CSc2nccc(=O)[nH]2)C1 (stereo not drawn)	nt	i	i	i	i	i	nt	nt
SMILES	CSC inhib	SKKanGAS inh	Mdm2-MdmX inh	Beta cell apopt	T cruzi inh	Calb FLC	Mdm2-MdmX conf	Full FLuc ctr
Cc1ccc(CN2CCC(c3cc(-c4ccc(Cl)cc4)n[nH]3)CC2)cc1	i	i	64	i	i	i	i	74
CCN1CCN(c2c(Cl)cccc2NC(=O)c2ccc([N+](=O)[O-])cc2)CC1	i	i	i	i	i	i	nt	nt
CCN1CCN(c2cc(C)c3cc(NC(=O)c4ccc5c(c4)OCO5)ccc3n2)CC1	i	i	71	i	i	i	50	84
COc1ccc(-c2csc(NC(=O)C3CCN(c4ncnc5sc(C)c(C)c45)CC3)n2)cc1OC	i	i	68	112	57	i	68	45
C/C(=N\Nc1ccc(Cl)c(C(=O)O)c1)c1ccc[nH]1	i	i	i	i	i	i	nt	nt
COc1cc(OC)cc(C(=O)NCC(=O)OCC(=O)Nc2ccc(C)c(S(=O)(=O)N3CCOCC3)c2)c1	nt	nt	i	nt	nt	nt	nt	nt
Cc1ccc(-c2nnc(CSc3nnc(COc4cccc5ccccc45)n3-c3ccccc3)o2)cc1	nt	i	63	i	i	i	i	nt
COc1ccccc1N1CCN(C(=O)COc2ccc(Cl)cc2Br)CC1	nt	i	57.1	i	i	i	i	59.6
O=C(NCCCNC(=O)c1ccccc1)c1ccccc1	i	i	i	nt	i	i	nt	nt
CC(Oc1ccc2c3c(c(=O)oc2c1)CCC3)C(=O)NCc1cccnc1 (stereo not drawn)	i	i	i	i	i	i	nt	nt
Cc1ccc(OCC(=O)NNC(=S)NC(=O)c2cccs2)c(C)c1	?	87	51	i	i	i	i	nt
CCCCN(C(=O)c1cc2c(s1)CCCCC2)c1c(N)n(CC(C)C)c(=O)[nH]c1=O	nt	nt	i	nt	nt	nt	nt	nt
COc1ccc(NC(=O)c2nc(C)c(C3(C)CC(c4ccccc4)=NO3)s2)cc1 (stereo not drawn)	i	i	59	i	i	i	58	72
O=C(COC(=O)CNC(=O)C1CCCCC1)Nc1ccccc1OC(F)F	i	nt	i	i	nt	nt	nt	nt
Oc1ccc(/C=N/Nc2cc(N3CCCC3)nc(N3CCCC3)n2)cc1	i	i	i	i	i	i	nt	nt
COc1ccc(OC)c(Nc2nc(-c3cccc([N+](=O)[O-])c3)nc3ccccc23)c1	i	i	60	i	i	i	i	nt
O=C(Nc1ccc2oc(=O)ccc2c1)c1ccc(-c2ccccc2[N+](=O)[O-])o1	i	i	62	i	i	i	i	nt
Cc1ncsc1C(=O)Nc1cccc(C(F)(F)F)c1	i	i	i	i	i	i	nt	nt
CCN1CCN(c2ccc(S(=O)(=O)N3CCCCC3)cc2NC(=O)/C=C/c2cc(OC)ccc2OC)CC1	i	i	100.4	i	i	i	44.8	63.2
Cc1ccc(NC(=O)c2cc3ccccc3oc2=O)cc1S(=O)(=O)N(C)C	i	i	89.0	i	i	i	94.0	i
C/C(=N\NC(=O)c1cc(-c2cccnc2)nc2ccccc12)c1ccc(O)cc1O	100	i	66	90	i	?	80	i
Cc1ccc2nc(-c3ccccc3)cn2c1	i	i	67	i	i	i	58	i

High-throughput results from PubChem.
